# According to ChEMBL document CHEMBL2321859, “Cytotoxic betulin-derived hydroxypropargylamines trigger apoptosis” (Bioorg Med Chem, 2013):
# Tests used:
# 8505C = experiment: Cytotoxicity against human 8505C cells assessed as cell viability after 96 hrs by SRB assay; format: functional, cell-based; conditions: Homo sapiens, 8505C, 96 h
# DLD-1 = experiment: Cytotoxicity against human DLD1 cells assessed as cell viability after 96 hrs by SRB assay; format: functional, cell-based; conditions: Homo sapiens, DLD-1, 96 h
# A2780 = experiment: Cytotoxicity against human A2780 cells assessed as cell viability after 96 hrs by SRB assay; format: functional, cell-based; conditions: Homo sapiens, A2780, 96 h
# NIH3T3 = experiment: Cytotoxicity against mouse NIH/3T3 cells assessed as cell viability after 96 hrs by SRB assay; format: cell-based; conditions: NIH3T3, 96 h
# [1] = Cytotoxicity against human Lipo cells assessed as cell viability after 96 hrs by SRB assay; format: functional, cell-based; conditions: Homo sapiens, Lipo, 96 h
# [2] = Solubility of the compound in water/DMSO mixture; format: physicochemical; conditions: water/DMSO mixture; read-out: solubility
# Outline: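 Solubility was measured in water/DMSO (95:5, v/v) by HPLC with UV/vis detection.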
# SW-1736 = experiment: Cytotoxicity against human SW1736 cells assessed as cell viability after 96 hrs by SRB assay; format: functional, cell-based; conditions: Homo sapiens, SW-1736, 96 h
# A549 [3] = experiment: Induction of apoptosis in human A549 cells assessed as early apoptotic cells at 5 uM after 6 hrs by annexin V/propidium iodide staining-based FACS flow cytometric analysis relative to control; format: functional
# Outline: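 A549 cells incubated 6 h with compound, then analysed by FACS annexin V/propidium iodide assay. Phosphatidylserine translocation to the outer membrane was taken as the early-apoptosis marker. Cells were scored as percentage dying by necrosis versus programmed cell death. Betulinic acid and maslinic acid were the reference standards.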
# MCF7 = experiment: Cytotoxicity against human MCF7 cells assessed as cell viability after 96 hrs by SRB assay; format: functional, cell-based; conditions: Homo sapiens, MCF7, 96 h
# [4] = Cytotoxicity against human 518A2 cells assessed as cell viability after 96 hrs by SRB assay; format: functional, cell-based; conditions: Homo sapiens, 518A2, 96 h
# A549 [5] = experiment: Cytotoxicity against human A549 cells assessed as cell viability after 96 hrs by SRB assay; format: functional, cell-based; conditions: Homo sapiens, A549, 96 h
# [6] = Cytotoxicity against human A253 cells assessed as cell viability after 96 hrs by SRB assay; format: functional, cell-based; conditions: Homo sapiens, A253, 96 h
smiles,measurement,setting,value
C=C(C)[C@@H]1CC[C@]2([C@H](O)C#CCN3CCOCC3)CC[C@]3(C)[C@H](CC[C@@H]4[C@@]5(C)CC[C@H](OC(C)=O)C(C)(C)[C@@H]5CC[C@]43C)[C@@H]12.Cl,IC50,8505C,7.2 µM
same,IC50,DLD-1,5 µM
same,IC50,A2780,4.1 µM
same,IC50,NIH3T3,7.2 µM
same,IC50,[1],2400 nM
same,solubility,[2],192 µg/mL
same,IC50,SW-1736,8.9 µM
same,Activity,A549 [3],>90%
same,IC50,MCF7,7.7 µM
same,IC50,[4],7 µM
same,IC50,A549 [5],7.6 µM
same,IC50,[6],5.2 µM
